In brackets after ≈: the same amount, converted by molar mass.
How the values were obtained:
[1] = biological target: T1, Vascular endothelial growth factor receptor 2 (Homo sapiens, UniProt P35968); assay: Inhibition of GST tagged VEGFR2 expressed in Sf9 cells
In short: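 GST-fused VEGFR2 catalytic domain, baculovirus-expressed in Sf9 cells (MOI 0.1), glutathione-agarose purified; 5 nM enzyme preincubated with inhibitor and Mg-ATP on ice 4 min, then reacted on immobilized poly(Glu4,Tyr) at 30 °C for 10 min in 60 mM Hepes pH 7.5, MgCl2/MnCl2; ATP 0.6 (2× Km); Eu anti-phosphotyrosine TR-fluorescence; seven concentrations in triplicate, four-parameter IC50 fit.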

[2] = biological target: T2, Hepatocyte growth factor receptor (Homo sapiens, UniProt P08581); assay: Inhibition of GST tagged c-Met expressed in High Five cells
Target sequence in this assay (P08581 whole entry, the tested form may be a part): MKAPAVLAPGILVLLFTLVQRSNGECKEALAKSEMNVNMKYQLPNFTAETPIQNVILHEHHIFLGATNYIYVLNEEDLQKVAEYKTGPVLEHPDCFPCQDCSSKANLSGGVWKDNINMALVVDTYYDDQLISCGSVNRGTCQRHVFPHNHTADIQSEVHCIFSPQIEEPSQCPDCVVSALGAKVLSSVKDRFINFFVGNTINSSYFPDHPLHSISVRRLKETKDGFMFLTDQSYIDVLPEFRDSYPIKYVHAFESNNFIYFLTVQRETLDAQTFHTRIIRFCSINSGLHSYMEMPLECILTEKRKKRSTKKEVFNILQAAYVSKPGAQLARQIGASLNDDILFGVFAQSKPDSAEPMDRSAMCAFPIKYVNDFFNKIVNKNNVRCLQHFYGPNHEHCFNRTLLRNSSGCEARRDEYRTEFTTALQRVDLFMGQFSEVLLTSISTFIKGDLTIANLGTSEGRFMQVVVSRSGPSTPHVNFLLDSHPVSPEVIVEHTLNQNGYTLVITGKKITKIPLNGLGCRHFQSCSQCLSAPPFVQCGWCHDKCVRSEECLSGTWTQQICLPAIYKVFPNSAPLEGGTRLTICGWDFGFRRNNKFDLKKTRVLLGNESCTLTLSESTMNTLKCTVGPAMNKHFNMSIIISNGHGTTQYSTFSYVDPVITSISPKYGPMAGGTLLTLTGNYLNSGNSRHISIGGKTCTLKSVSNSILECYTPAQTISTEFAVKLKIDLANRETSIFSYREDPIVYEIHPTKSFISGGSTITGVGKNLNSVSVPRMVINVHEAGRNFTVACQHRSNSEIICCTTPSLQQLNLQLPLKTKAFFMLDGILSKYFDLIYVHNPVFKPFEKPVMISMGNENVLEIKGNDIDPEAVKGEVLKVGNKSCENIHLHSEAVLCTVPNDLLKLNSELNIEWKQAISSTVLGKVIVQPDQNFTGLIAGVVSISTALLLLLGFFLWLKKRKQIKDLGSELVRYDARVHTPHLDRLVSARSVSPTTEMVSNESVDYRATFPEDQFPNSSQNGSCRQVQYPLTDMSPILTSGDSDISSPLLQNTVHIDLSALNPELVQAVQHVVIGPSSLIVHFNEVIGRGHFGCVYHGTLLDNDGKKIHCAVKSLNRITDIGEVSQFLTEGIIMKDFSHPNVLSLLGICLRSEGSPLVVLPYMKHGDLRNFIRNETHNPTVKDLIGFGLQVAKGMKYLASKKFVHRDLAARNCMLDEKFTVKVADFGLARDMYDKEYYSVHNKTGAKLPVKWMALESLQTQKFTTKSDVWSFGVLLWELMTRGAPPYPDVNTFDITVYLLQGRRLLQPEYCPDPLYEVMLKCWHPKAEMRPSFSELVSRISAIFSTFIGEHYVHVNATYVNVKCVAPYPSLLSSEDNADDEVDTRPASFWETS

[3] = biological target: T2, Hepatocyte growth factor receptor; assay: Inhibition of TPR-Met fusion protein assessed as Y1230-34-35 phosphorylation
Target sequence in this assay (P08581 25-1390 limits assumed): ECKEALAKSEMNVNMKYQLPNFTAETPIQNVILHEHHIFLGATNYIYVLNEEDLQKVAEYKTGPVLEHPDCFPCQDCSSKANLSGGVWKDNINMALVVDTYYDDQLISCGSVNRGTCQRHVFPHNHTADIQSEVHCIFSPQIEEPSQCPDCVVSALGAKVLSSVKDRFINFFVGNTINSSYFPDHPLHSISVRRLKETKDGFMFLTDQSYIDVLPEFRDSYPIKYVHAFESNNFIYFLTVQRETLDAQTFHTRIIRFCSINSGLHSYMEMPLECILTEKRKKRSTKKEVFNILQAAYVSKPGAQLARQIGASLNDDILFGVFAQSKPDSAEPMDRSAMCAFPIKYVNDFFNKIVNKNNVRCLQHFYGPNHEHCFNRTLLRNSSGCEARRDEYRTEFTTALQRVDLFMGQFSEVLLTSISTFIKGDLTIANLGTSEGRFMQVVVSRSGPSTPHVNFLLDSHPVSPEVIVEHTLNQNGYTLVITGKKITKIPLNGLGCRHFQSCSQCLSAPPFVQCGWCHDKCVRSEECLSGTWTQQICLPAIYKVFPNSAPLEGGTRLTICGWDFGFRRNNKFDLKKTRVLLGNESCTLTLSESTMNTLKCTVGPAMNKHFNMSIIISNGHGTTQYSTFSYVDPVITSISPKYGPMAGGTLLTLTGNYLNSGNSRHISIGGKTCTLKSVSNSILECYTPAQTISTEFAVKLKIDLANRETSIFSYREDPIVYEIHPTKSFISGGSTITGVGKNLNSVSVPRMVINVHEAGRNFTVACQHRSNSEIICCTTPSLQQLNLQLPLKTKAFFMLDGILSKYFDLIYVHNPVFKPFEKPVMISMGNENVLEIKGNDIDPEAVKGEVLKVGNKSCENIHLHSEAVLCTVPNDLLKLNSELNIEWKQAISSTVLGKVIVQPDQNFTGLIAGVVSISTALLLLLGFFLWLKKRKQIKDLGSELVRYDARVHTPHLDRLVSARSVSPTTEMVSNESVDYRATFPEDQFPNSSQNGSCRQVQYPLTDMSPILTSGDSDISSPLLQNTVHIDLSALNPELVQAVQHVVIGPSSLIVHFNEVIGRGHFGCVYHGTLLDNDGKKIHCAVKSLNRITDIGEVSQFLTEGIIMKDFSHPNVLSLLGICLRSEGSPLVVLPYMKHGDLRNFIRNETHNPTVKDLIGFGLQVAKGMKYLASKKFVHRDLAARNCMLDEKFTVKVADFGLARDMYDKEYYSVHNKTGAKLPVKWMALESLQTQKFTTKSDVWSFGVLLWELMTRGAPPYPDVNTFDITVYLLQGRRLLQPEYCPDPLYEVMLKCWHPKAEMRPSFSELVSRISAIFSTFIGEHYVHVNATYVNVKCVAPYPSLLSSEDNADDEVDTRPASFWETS

[4] = Solubility of compound; format: physicochemical
[5] = Tmax in Sprague-Dawley rat at 5 mg/kg, po; format: ADME, organism-based; design: dose 5 mg/kg, route oral; conditions: in vivo
[6] = biological target: Inhibitor of nuclear factor kappa-B kinase subunit beta (Homo sapiens) (UniProt O14920); assay: Inhibition of IKK-beta at 100 nM
In short: (§1)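 Radiometric protein kinase assays run through an outsourced kinase selectivity screening service; test agent at 100 nM, percent inhibition of each enzyme reported.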

Canis familiaris [7] = assay: AUC in Beagle dog at 5 mg/kg, po; format: ADME, organism-based, Canis lupus familiaris, Plasma; design: dose 5 mg/kg, route oral; conditions: in vivo
HOS-TE85 = assay: Antitumor activity in human MNNGHOS cells xenografted mouse assessed as tumor growth inhibition at 20 mg/kg, po once daily after 26 days; format: functional; conditions: HOS-TE85, 624 h, read-out: TGI
In short: (§2)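 Human tumor xenografts in mice; test agent given orally at 20 mg/kg once daily; efficacy expressed as percent tumor growth inhibition.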

[8] = biological target: Tyrosine-protein kinase ABL1 (Homo sapiens) (UniProt P00519); assay: Inhibition of Abl at 100 nM; in short: as §1
[9] = Volume of distribution at steady state in Beagle dog at 0.8 mg/kg, iv or 5 mg/kg, po; format: ADME, organism-based, Canis lupus familiaris; conditions: in vivo, read-out: Vdss
[10] = biological target: Vascular endothelial growth factor receptor 3 (Homo sapiens) (UniProt P35916); assay: Inhibition of VEGFR3 at 100 nM; in short: as §1
[11] = Volume of distribution at steady state in Sprague-Dawley rat; format: ADME, organism-based; conditions: in vivo, read-out: Vdss
[12] = biological target: Mast/stem cell growth factor receptor Kit (Homo sapiens) (UniProt P10721); assay: Inhibition of c-Kit at 100 nM; in short: as §1
[13] = Clearance in Sprague-Dawley rat; format: ADME, organism-based; conditions: in vivo
[14] = biological target: Epidermal growth factor receptor (Homo sapiens) (UniProt P00533); assay: Inhibition of EGFR at 100 nM; in short: as §1
[15] = biological target: Macrophage-stimulating protein receptor (Homo sapiens) (UniProt Q04912); assay: Inhibition of Ron at 100 nM; in short: as §1
Canis familiaris [16] = assay: Clearance in Beagle dog at 0.8 mg/kg, iv or 5 mg/kg, po; format: ADME, organism-based, Canis lupus familiaris; conditions: in vivo
[17] = biological target: Glycogen synthase kinase-3 beta (Homo sapiens) (UniProt P49841); assay: Inhibition of GSK3-beta at 100 nM; in short: as §1
Glycogen synthase kinase-3 beta (Homo sapiens), sequence (P49841 whole entry, looked up): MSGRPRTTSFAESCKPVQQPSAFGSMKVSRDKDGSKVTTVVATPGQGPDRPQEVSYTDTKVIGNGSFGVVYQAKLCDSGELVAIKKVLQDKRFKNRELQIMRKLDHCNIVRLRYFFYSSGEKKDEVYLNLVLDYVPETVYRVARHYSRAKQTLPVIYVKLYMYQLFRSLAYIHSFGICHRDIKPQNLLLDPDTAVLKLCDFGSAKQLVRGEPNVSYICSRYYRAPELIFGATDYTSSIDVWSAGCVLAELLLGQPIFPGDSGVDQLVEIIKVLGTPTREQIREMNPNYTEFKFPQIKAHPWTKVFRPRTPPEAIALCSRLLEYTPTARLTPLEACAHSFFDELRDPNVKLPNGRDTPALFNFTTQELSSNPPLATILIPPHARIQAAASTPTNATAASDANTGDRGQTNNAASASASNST

[18] = Oral bioavailability in Sprague-Dawley rat at 5 mg/kg; format: ADME, organism-based; conditions: in vivo
In short: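 An iv reference arm received 2.5 mg/kg (four animals) in DMSO. Plasma was analysed by HPLC-triple-quadrupole MS, and %F was derived from po versus iv exposure.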

Cytochrome P450 3A4 = Cytochrome P450 3A4 (Homo sapiens, UniProt P08684); assay: Inhibition of CYP3A4 at 10 uM; format: ADME
Cytochrome P450 3A4, sequence (P08684 whole entry): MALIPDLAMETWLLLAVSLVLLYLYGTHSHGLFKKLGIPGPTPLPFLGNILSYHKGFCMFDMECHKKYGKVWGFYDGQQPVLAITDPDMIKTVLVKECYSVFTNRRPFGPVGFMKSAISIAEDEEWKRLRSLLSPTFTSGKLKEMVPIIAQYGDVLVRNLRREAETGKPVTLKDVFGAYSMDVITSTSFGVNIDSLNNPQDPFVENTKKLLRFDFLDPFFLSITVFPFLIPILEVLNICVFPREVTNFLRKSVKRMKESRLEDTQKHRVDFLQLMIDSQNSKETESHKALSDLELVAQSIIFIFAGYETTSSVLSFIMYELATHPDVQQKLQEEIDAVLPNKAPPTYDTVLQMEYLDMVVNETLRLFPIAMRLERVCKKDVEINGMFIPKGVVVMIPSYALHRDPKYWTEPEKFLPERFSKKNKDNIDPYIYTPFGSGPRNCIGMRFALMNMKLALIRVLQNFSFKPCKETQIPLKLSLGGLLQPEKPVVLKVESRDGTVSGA

[19] = Cmax in Sprague-Dawley rat at 5 mg/kg, po; format: ADME, organism-based; design: dose 5 mg/kg, route oral; conditions: in vivo
[20] = Half life in Sprague-Dawley rat at 2.5 mg/kg, iv; format: ADME, organism-based; design: dose 2.5 mg/kg, route intravenous; conditions: in vivo
In short: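 Female Sprague–Dawley rats were given a single iv dose of 2.5 mg/kg (four animals) in DMSO. The test material had >95% chromatographic purity. Plasma was analysed by HPLC with triple-quadrupole MS, and PK parameters were calculated from the concentration–time data.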

[21] = Tmax in Beagle dog at 5 mg/kg, po; format: ADME, organism-based, Canis lupus familiaris; design: dose 5 mg/kg, route oral; conditions: in vivo
[22] = biological target: Serine/threonine-protein kinase Chk1 (Homo sapiens) (UniProt O14757); assay: Inhibition of CHK1 at 100 nM; in short: as §1
[23] = Inhibition of JNK1-alpha-1 at 100 nM; in short: as §1
Canis familiaris [24] = assay: Oral bioavailability in Beagle dog at 5 mg/kg; format: ADME, organism-based, Canis lupus familiaris; conditions: in vivo
COLO 205 = assay: Antitumor activity in human Colo205 cells xenografted mouse assessed as tumor growth inhibition at 20 mg/kg, po once daily after 16 days; format: functional; conditions: COLO 205, 384 h, read-out: TGI; in short: as §2
[25] = Half life in Beagle dog at 0.8 mg/kg, iv; format: ADME, organism-based, Canis lupus familiaris; design: dose 0.8 mg/kg, route intravenous; conditions: in vivo
[26] = biological target: Vascular endothelial growth factor receptor 1 (Homo sapiens) (UniProt P17948); assay: Inhibition of VEGFR1 at 100 nM; in short: as §1
DU-145 = assay: Antitumor activity in human DU145 cells xenografted mouse assessed as tumor growth inhibition at 20 mg/kg, po once daily after 11 days; format: functional; conditions: DU-145, 264 h, read-out: TGI; in short: as §2
[27] = biological target: Receptor-type tyrosine-protein kinase FLT3 (Homo sapiens) (UniProt P36888); assay: Inhibition of Flt3 at 100 nM; in short: as §1
[28] = biological target: High affinity nerve growth factor receptor (Homo sapiens) (UniProt P04629); assay: Inhibition of TrkA at 100 nM; in short: as §1
HCT-116 = assay: Antitumor activity in human HCT116 cells xenografted mouse assessed as tumor growth inhibition at 20 mg/kg, po once daily after 14 days; format: functional; conditions: HCT-116, 336 h, read-out: TGI; in short: as §2
[29] = biological target: T1, Vascular endothelial growth factor receptor 2; assay: Inhibition of human VEGFR2-dependent ERK phosphorylation in HUVEC; format: cell-based
[30] = Cmax in Beagle dog at 5 mg/kg, po; format: ADME, organism-based, Canis lupus familiaris; design: dose 5 mg/kg, route oral; conditions: in vivo
[31] = AUC in Sprague-Dawley rat at 5 mg/kg, po; format: ADME, organism-based; design: dose 5 mg/kg, route oral; conditions: plasma
[32] = biological target: Insulin-like growth factor 1 receptor (Homo sapiens) (UniProt P08069); assay: Inhibition of IGF1R at 100 nM; in short: as §1
[33] = biological target: Angiopoietin-1 receptor (Homo sapiens) (UniProt Q02763); assay: Inhibition of Tie2 at 100 nM; in short: as §1
[34] = biological target: Tyrosine-protein kinase JAK2 (Homo sapiens) (UniProt O60674); assay: Inhibition of JAK2 at 100 nM; in short: as §1
MKN-45 = assay: Antitumor activity in human MKN45 cells xenografted mouse assessed as tumor growth inhibition at 20 mg/kg, po once daily after 13 days; format: functional; conditions: MKN-45, 312 h, read-out: TGI; in short: as §2

T1 sequence (P35968 whole entry, the tested form may be a part): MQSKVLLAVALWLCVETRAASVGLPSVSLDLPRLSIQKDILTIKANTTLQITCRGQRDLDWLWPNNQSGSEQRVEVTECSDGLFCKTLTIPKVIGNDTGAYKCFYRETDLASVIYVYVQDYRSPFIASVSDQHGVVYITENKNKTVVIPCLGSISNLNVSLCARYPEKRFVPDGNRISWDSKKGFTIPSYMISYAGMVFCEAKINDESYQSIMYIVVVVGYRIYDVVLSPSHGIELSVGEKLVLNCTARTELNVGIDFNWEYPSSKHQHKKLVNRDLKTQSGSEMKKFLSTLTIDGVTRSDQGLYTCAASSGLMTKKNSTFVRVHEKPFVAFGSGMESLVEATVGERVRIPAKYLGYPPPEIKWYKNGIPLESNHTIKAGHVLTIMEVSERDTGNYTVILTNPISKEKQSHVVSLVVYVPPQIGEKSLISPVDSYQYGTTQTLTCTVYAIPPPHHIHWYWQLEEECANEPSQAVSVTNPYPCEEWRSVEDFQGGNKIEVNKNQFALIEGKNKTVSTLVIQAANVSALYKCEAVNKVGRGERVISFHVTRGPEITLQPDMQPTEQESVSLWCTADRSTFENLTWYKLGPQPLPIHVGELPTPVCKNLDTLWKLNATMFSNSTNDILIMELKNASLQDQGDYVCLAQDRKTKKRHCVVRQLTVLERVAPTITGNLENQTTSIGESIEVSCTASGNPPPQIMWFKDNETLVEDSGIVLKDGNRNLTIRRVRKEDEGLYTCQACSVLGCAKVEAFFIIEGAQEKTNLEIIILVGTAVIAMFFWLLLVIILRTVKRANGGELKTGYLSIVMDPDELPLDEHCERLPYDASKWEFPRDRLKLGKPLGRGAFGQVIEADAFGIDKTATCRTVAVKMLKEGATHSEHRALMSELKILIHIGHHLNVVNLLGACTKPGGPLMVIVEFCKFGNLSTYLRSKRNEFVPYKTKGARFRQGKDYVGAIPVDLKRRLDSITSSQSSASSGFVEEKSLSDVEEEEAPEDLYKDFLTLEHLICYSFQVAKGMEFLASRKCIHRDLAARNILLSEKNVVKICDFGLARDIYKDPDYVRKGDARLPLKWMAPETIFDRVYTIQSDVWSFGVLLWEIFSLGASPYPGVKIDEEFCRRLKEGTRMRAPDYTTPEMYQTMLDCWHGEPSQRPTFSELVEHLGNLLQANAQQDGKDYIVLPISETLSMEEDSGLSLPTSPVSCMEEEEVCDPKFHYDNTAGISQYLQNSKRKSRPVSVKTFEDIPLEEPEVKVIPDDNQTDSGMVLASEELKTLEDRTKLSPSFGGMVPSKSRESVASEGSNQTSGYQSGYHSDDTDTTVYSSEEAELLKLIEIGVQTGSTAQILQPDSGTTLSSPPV

O=C(Cc1ccccc1)NC(=S)Nc1ccc(Oc2ccnc3cc(-c4ccoc4)sc23)c(F)c1
IC50 [1]: 593 nM
IC50 [2]: 74 nM

CCN(CC)C(=O)c1cc2nccc(Oc3ccc(NC(=S)NC(=O)Cc4ccccc4)cc3F)c2s1
IC50 [1]: 386 nM
IC50 [2]: 114 nM

Cn1ncnc1-c1cc2nccc(Oc3ccc(NC(=S)NC(=O)Cc4ccccc4)cc3F)c2s1
IC50 [1]: 28 nM
IC50 [2]: 69 nM
IC50 [3]: 20 nM

O=C(Cc1ccccc1)NC(=S)Nc1ccc(Oc2ccnc3cc(-c4ccccn4)sc23)c(F)c1
IC50 [1]: 17 nM

O=C(Cc1ccccc1)NC(=S)Nc1ccc(Oc2ccnc3cc(-c4cccnc4)sc23)c(F)c1
IC50 [1]: 113 nM

Cn1ccnc1-c1cc2nccc(Oc3ccc(NC(=S)NC(=O)Cc4ccccc4)cc3F)c2s1
IC50 [1]: 10 nM
solubility [4]: 1.7 µg/mL (≈ 3.28 µM)

O=C(Cc1ccccc1)NC(=S)Nc1ccc(Oc2ccnc3cc(-c4nccs4)sc23)c(F)c1
IC50 [1]: 17 nM
IC50 [2]: 65 nM
IC50 [3]: 28 nM

O=C(Cc1ccccc1)NC(=S)Nc1ccc(Oc2ccnc3cc(C(=O)N4CCCC4)sc23)c(F)c1
IC50 [1]: 9 nM
IC50 [2]: 54 nM

CCn1ccnc1-c1cc2nccc(Oc3ccc(NC(=S)NC(=O)Cc4ccccc4)cc3F)c2s1
IC50 [1]: 25 nM
IC50 [2]: 108 nM
IC50 [3]: 35 nM

CN1CCN(C(=O)c2cc3nccc(Oc4ccc(NC(=S)NC(=O)Cc5ccccc5)cc4F)c3s2)CC1
IC50 [1]: 344 nM
IC50 [2]: 193 nM

O=C(Cc1ccccc1)NC(=S)Nc1ccc(Oc2ccnc3ccsc23)c(F)c1
IC50 [1]: 1130 nM

O=C(Cc1ccccc1)NC(=S)Nc1ccc(Oc2ccnc3cc(C(=O)c4ccco4)sc23)c(F)c1
IC50 [1]: 127 nM
IC50 [2]: 130 nM

Cn1cc(-c2cc3nccc(Oc4ccc(NC(=S)NC(=O)Cc5ccccc5)cc4F)c3s2)cn1
IC50 [1]: 25 nM
IC50 [2]: 24 nM

CC(O)c1cc2nccc(Oc3ccc(NC(=S)NC(=O)Cc4ccccc4)cc3F)c2s1 (configuration not stated)
IC50 [1]: 561 nM

CCn1cnc(-c2cc3nccc(Oc4ccc(NC(=S)NC(=O)Cc5ccccc5)cc4F)c3s2)c1
IC50 [1]: 11 nM
IC50 [2]: 52 nM
IC50 [3]: 22 nM

CSc1cc2nccc(Oc3ccc(NC(=S)NC(=O)Cc4ccccc4)cc3F)c2s1
IC50 [1]: 346 nM

O=C(Cc1ccccc1)NC(=S)Nc1ccc(Oc2ccnc3cc(-c4nncs4)sc23)c(F)c1
IC50 [1]: 145 nM
IC50 [2]: 60 nM

O=C(Cc1ccccc1)NC(=S)Nc1ccc(Oc2ccnc3cc(-c4cncnc4)sc23)c(F)c1
IC50 [1]: 175 nM
IC50 [2]: 63 nM
IC50 [3]: 5000 nM

O=C(Cc1ccccc1)NC(=S)Nc1ccc(Oc2ccnc3cc(-c4cccs4)sc23)c(F)c1
IC50 [1]: 32 nM

Cn1cnc(-c2cc3nccc(Oc4ccc(NC(=S)NC(=O)Cc5ccccc5)cc4F)c3s2)c1
Tmax [5]: 3.5 h
inhibition [6]: < 5%
IC50 [1]: 10 nM
AUC (Canis familiaris [7]): 0.74 µM·h
inhibition in vivo at 20 mg/kg (HOS-TE85): 61%
inhibition [8]: 91%
solubility [4]: 30 µg/mL (≈ 58 µM)
IC50 [3]: 12 nM
Vd [9]: 1.5 L/kg
inhibition [10]: 100%
Vd [11]: 0.25 L/kg
inhibition [12]: 92%
clearance [13]: 5.5 mL/min/kg
inhibition [14]: < 5%
inhibition [15]: 80%
CL (Canis familiaris [16]): 18.3 mL/min/kg
inhibition [17]: < 5%
bioavailability [18]: 12%
Inhibition (Cytochrome P450 3A4): Not Active
Cmax [19]: 140 nM
half-life [20]: 1.2 h
Tmax [21]: 1.1 h
inhibition [22]: < 5%
inhibition [23]: < 5%
F (Canis familiaris [24]): 42%
inhibition in vivo at 20 mg/kg (COLO 205): 41%
half-life [25]: 5.8 h
inhibition [26]: 91%
inhibition in vivo at 20 mg/kg (DU-145): 57%
inhibition [27]: 96%
inhibition [28]: 99%
inhibition in vivo at 20 mg/kg (HCT-116): 41%
IC50 [29]: 30 nM
Cmax [30]: 210 nM
AUC [31]: 0.74 µM·h
inhibition [32]: < 5%
inhibition [33]: 81%
inhibition [34]: < 5%
inhibition in vivo at 20 mg/kg (MKN-45): 94%

NC(=O)c1cc2nccc(Oc3ccc(NC(=S)NC(=O)Cc4ccccc4)cc3F)c2s1
IC50 [1]: 129 nM

COC(=O)c1cc2nccc(Oc3ccc(NC(=S)NC(=O)Cc4ccccc4)cc3F)c2s1
IC50 [1]: 90 nM

CN(C)C(=O)c1cc2nccc(Oc3ccc(NC(=S)NC(=O)Cc4ccccc4)cc3F)c2s1
IC50 [1]: 19 nM

Cn1cccc1-c1cc2nccc(Oc3ccc(NC(=S)NC(=O)Cc4ccccc4)cc3F)c2s1
IC50 [1]: 31 nM
IC50 [2]: 49 nM
IC50 [3]: 108 nM

COc1cc2nccc(Oc3ccc(NC(=S)NC(=O)Cc4ccccc4)cc3F)c2cc1OC
IC50 [1]: 32 nM

CNC(=O)c1cc2nccc(Oc3ccc(NC(=S)NC(=O)Cc4ccccc4)cc3F)c2s1
IC50 [1]: 133 nM

O=C(Cc1ccccc1)NC(=S)Nc1ccc(Oc2ccnc3cc(-c4ncccn4)sc23)c(F)c1
IC50 [1]: 94 nM

O=C(Cc1ccccc1)NC(=S)Nc1ccc(Oc2ccnc3cc(C(=O)N4CCOCC4)sc23)c(F)c1
IC50 [1]: 289 nM
IC50 [2]: 125 nM

Reference: ChEMBL document CHEMBL1145636, “Discovery of a novel and potent series of thieno[3,2-b]pyridine-based inhibitors of c-Met and VEGFR2 tyrosine kinases” (Bioorg Med Chem Lett, 2008)
